Only some compounds are listed: those with a hit (about 3.7% of all), similar ones and a draw of the others.
KCNK3 inh: human KCNK3 channel inhibitors, primary screen, CHO cells, FluxOR thallium flux, B-score; Potassium channel subfamily K member 3 (Homo sapiens), O14649; AID 602410, 2012; 340,000 compounds, 0.84% hits; B-score at 10 µM; FluxOR fluorescence; hits give low values;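 active means B-score under library mean minus 4 SD, starting fluorescence ratio at most library mean plus 5 SD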;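 further: more negative B-score means stronger inhibition of thallium flux through KCNK3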
Target sequence (O14649 whole entry, looked up): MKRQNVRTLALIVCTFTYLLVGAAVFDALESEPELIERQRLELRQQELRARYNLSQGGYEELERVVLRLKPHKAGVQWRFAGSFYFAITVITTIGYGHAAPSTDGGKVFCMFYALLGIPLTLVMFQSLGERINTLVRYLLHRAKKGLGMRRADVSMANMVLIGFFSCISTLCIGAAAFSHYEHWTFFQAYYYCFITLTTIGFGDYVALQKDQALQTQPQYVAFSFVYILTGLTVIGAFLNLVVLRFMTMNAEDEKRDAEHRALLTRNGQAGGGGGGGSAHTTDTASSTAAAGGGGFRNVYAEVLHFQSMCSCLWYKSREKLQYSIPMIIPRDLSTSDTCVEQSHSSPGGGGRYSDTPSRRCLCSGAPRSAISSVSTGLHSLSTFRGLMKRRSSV
hERG protect: hERG rescue from dofetilide block, primary screen, cell-based, CHO-hERG, FluxOR thallium flux, dofetilide IC70; Voltage-gated inwardly rectifying potassium channel KCNH2 (Homo sapiens), Q12809; dofetilide IC70 present; activation (rescue from dofetilide block), less the hit threshold, % at 10 µM; 310,000 compounds, 0.51% hits; AID 1511, 2009;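 active means activation above the mean of controls blocked by dofetilide plus 5 SD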;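 further: thallium influx through hERG after potassium depolarization seen as dye fluorescence rise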
Kir21 block: inhibitors of mouse Kir2.1 inward-rectifier potassium channel; Inward rectifier potassium channel 2 (Mus musculus), P35561; 310,000 compounds, 0.85% hits; B-score at 10 µM; HEK293-Kir2.1, FluxOR thallium flux fluorescence; hits give low values; AID 1672, 2009;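 active means fluorescence ratio B-score at or below minus 3 SD of library scores, with starting-brightness B-score within 2 SD, cut at about -4.2 in these data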;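 further: channel flux triggered by added potassium and thallium sulfate stimulus; B-score of peak minus minimum fluorescence over baseline after thallium stimulus; more negative B-score means stronger Kir2.1 block with less thallium influx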
KCNQ1 inh: inhibitors of human KCNQ1 channel, primary screen, cell-based, thallium flux, high-throughput. Potassium voltage-gated channel subfamily KQT member 1 (Homo sapiens), P51787. CHO-K1 KCNQ1, FluxOR thallium flux fluorescence; hits give high values. B-score at 10 µM. 310,000 compounds, 1.3% hits;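 active means compounds whose thallium flux B-score, printed positive for inhibition, exceeds three library SD while starting fluorescence stays within three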;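 further: channel opened by potassium depolarization with thallium stimulus after 20 min compound exposure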
KCNQ1 pot: potentiators or activators of KCNQ1 channel, primary screen, cell-based, thallium flux, high-throughput. B-score at 10 µM. CHO-K1 KCNQ1, thallium flux FluxOR fluorescence; hits give high values. 310,000 compounds, 0.35% hits. Potassium voltage-gated channel subfamily KQT member 1 (Homo sapiens), P51787;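 active means fluorescence ratio B-score, a plate-corrected score, at least three library SD, with initial intensity B-score within 5 SD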
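System: Stable KCNQ1 CHO-K1 line | Incubation: 90 min dye loading and 20 min compound exposure, both at room temperature | Measure: Ratio B score | Medium: Assay buffer for compound exposure, DMSO matched across wells | Compound dosing: Single-concentration screen | Probe or stimulus: K+/Tl+ depolarizing stimulus | Measured by: Kinetic FluxOR fluorescence, 10 s baseline plus 110 s post-stimulus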
KCNK9 block: KCNK9 potassium channel inhibitors, primary screen, HEK293 cells, thallium flux; AID 488922, 2010; 310,000 compounds, 1.2% hits; FluxOR thallium flux fluorescence; hits give low values; Potassium channel subfamily K member 9 (Homo sapiens), Q9NPC2; B-score at 10 µM;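 active means ratio B-score over 3 SD below the library mean, with starting fluorescence within 5 SD of its mean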;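 further: negative B-score means less thallium flux so channel inhibition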
The depositor's hits bear a star; i = inactive; . = not tested or not shown.

SMILES | KCNK3 inh | hERG protect | Kir21 block | KCNQ1 inh | KCNQ1 pot | KCNK9 block
CCN(CC)C(=O)COc1ccc(/C=N/NC(=O)c2cc(-c3ccccc3OC)nc3ccccc23)cc1OC | i | -11.9 | 0.56 | i | i | i
CCCC(c1nnnn1Cc1ccc(OC)cc1)N1CCN(c2ccccc2)CC1 (stereo not given) | i | -1.7 | 0.05 | i | i | i
CCC1CCCCN1C(=O)CCCOc1ccccc1 (stereo not given) | i | -10.3 | -2.01 | i | i | i
COc1ccc2c(c1)Cc1sc(NC(=O)c3ccco3)nc1-2 | i | -1.8 | -0.25 | i | i | i
CN(C)CCCN(C(=O)c1cc(-c2cccs2)nc2ccccc12)c1nc2c(F)cccc2s1 | i | -28.7 | 0.16 | 6* | i | i
OCC1(CCCc2ccccc2)CCN(Cc2ccc(F)cc2)CC1 | i | -6.4 | -6.16* | i | i | i
COC(c1ccccc1)c1c(-c2ccccc2)nn(C)c1Cl (stereo not given) | i | -12.9 | -4.84* | i | i | i
COc1cc(CNCCc2ccccc2)ccc1OCc1ccc(Cl)nc1 | i | -10.9 | -6.4* | i | i | i
CCOC(=O)C1=C(CC)Nc2ccccc2N=C1NC(=O)CCNC(C)=O | i | -4.2 | -0.01 | i | i | i
CCN1CCN(S(=O)(=O)c2ccc(Cl)c(C(=O)N(CCc3ccccc3)Cc3ccccc3)c2)CC1 | i | . | . | . | . | .
COc1ccc(CNC2c3ccccc3-c3ccccc32)cc1OC | i | -6.3 | -4.36* | i | i | i
CCOC(=O)c1sc(NC(=O)c2cc(-c3ccc(C)cc3)nc3ccccc23)c(C#N)c1C | i | -18.8 | -1.21 | 7* | i | i
COc1cc(CNC(=O)c2cc3ccccc3oc2=O)cc(OC)c1OC | i | -4.5 | 0.95 | i | i | i
COCCNC(=O)c1cccc(Nc2nc(-c3ccccc3)c3cc(Cl)ccc3n2)c1 | i | -7.2 | 1.95 | i | i | -6.81*
CC(C)(C)NC(=O)C(c1ccc(-c2ccccc2)cc1)N(C[C@H]1CC[C@@H]([C@@H]2CC[C@H](CO)O2)O1)C(=O)c1ccccc1F (stereo not given in full) | i | . | . | . | . | .
Cc1ccc(NC(=O)c2ccc3c(c2)OCCO3)cc1S(=O)(=O)Nc1cccc(Cl)c1 | i | -9.1 | 0 | 6* | i | i
O=C1NC(=O)c2c(Br)c(Br)c(Br)c(Br)c21 | i | . | . | . | . | .
CCOc1nc2ccccc2cc1C=O | i | 7.1* | 0.85 | i | 11* | i
CC1=CS(=O)(=O)CC1Sc1ncn[nH]1 (stereo not given) | i | 4.7* | -0.57 | i | i | i
O=C(NCC1CCCC(CNC(=O)Nc2ccc(Cl)cn2)C1)Nc1ccc(Cl)cn1 (stereo not given) | i | -5.5 | -0.26 | i | i | i
C[C@H](CO)N1C[C@H](C)[C@@H](CN(C)C(=O)NC2CCCCC2)Oc2ccc(NC(=O)Cc3ccccc3)cc2C1=O | i | . | . | . | . | .
O=C(Nc1ncc(Cc2cccc(Cl)c2)s1)c1cccs1 | i | -3.9 | -1.54 | i | i | -6.65*
CCOc1ccccc1NS(=O)(=O)c1cn(C)nc1C | i | -5.7 | -1.29 | i | i | i
Oc1c(C(c2ccccn2)N2CCC(Cc3ccccc3)CC2)cc(Cl)c2cccnc12 (stereo not given) | . | -2.1 | 0.06 | 13* | i | i
COc1cc(C(=O)N2CCN(C/C=C/c3ccccc3)CC2)cc(OC)c1OC | i | -11.9 | -0.74 | i | i | i
SMILES | KCNK3 inh | hERG protect | Kir21 block | KCNQ1 inh | KCNQ1 pot | KCNK9 block
COc1ccc(S(=O)(=O)N2CCCC2C(=O)Nc2nnc(-c3cccnc3)s2)cc1 (stereo not given) | i | 7.5* | 0.57 | i | i | i
O=C(NC(=S)Nc1nc2ccccc2s1)c1ccco1 | i | 9.2* | 0.11 | i | 34* | i
Cc1cc(NCCCn2ccnc2)n2nc(C)c(-c3ccccc3)c2n1 | i | -15.4 | -3.92 | 6* | i | i
CN1C[C@@H]2[C@@H]3C(=O)N(C)C(=O)[C@@H]3[C@](C)(C1=O)N2C(=O)c1ccc(C(C)(C)C)cc1 | i | . | . | . | . | .
CC1=C/C(=N\Nc2ccccc2[N+](=O)[O-])CC(C)(C)C1 | i | -5.2 | 0.07 | 7* | i | i
Cc1ccc(N/C(N)=N/c2nc3c(c(=O)[nH]2)CCCC3)c(C)c1 | i | 0.9 | -0.18 | i | i | i
CCOC(=O)[C@@H]1[C@H]2COc3cc(OC)ccc3[C@H]2N2C(=O)N(c3cccc(F)c3)C(=O)[C@@]12C | i | . | . | . | . | .
COc1cc(/C=C2/C(=O)N(c3cccc(Br)c3)N=C2C)cc(OC)c1O | i | -7.8 | 1.34 | 8* | i | i
COc1ccc(NC(=O)C2CC(=O)N(Cc3ccco3)C2)cc1Cl (stereo not given) | i | . | . | . | . | .
O=C1CC(O)(C(F)(F)F)Oc2c1ccc1ccccc21 (stereo not given) | i | 6.8* | 0.51 | i | 8* | i
O=[N+]([O-])c1ccc(O)c(/C=N/n2c(-c3ccccc3)n[nH]c2=S)c1 | i | -26.3 | -1.85 | 7* | i | i
O=C(C[C@H]1C[C@H](C(=O)N2CCCCC2)[C@@]2(CCc3ccccc3)c3[nH]c4ccc(Cl)cc4c3CCN2C1=O)NCc1ccco1 | i | . | . | . | . | .
COc1ccc(COC(=O)CCc2cc(OC)c(OC)c(OC)c2)cc1F | i | . | . | . | . | .
C/C(=N\NC(=O)COc1ccc(C)cc1C(C)C)c1ccc(-n2ccnc2)cc1 | i | 5.6* | -0.01 | i | i | i
NC(=Nc1ccccc1)N(c1ccccc1)c1ccccc1 | i | . | . | . | . | .
COC(=O)COc1cc(OCC(=O)OC)c2c(-c3ccccc3)cc(=O)oc2c1 | i | -9.1 | -1.3 | i | i | i
CN(Cc1cccc(F)c1)C(=O)CNS(=O)(=O)c1ccc2ccccc2c1 | i | -2.4 | -0.42 | i | i | i
COc1cc(/C=C(/C#N)C(=O)NC(C)c2ccccc2)cc(OC)c1O (stereo not given) | i | -8.3 | -1.18 | i | i | i
CCCCOc1ccc(Br)cc1/C(C)=N/NC1=NCCN1 | i | -23.8 | -8.07* | i | i | i
CCOc1cccc(CNCCO)c1OCc1ccc(Cl)cc1Cl | i | -10.4 | -6.1* | i | i | i
COc1ccc(CN2[C@@H](CC(=O)O)c3ccc(C(F)(F)F)cc3S2(=O)=O)cc1 | . | -3.0 | -0.26 | i | i | i
CC(=O)c1cccc(NC(=S)NCCCCc2ccccc2)c1 | i | -9.4 | -1.43 | 6* | i | i
CCCCc1c(C)nc2nc(SCc3ccc(Cl)cc3)[nH]n2c1=O | i | -4.5 | -1.99 | 6* | i | i

Assay outcomes as filed in PubChem.
